# Laboratory results as given in ChEMBL document CHEMBL2086264.
# Activity calls are given as the source filed them. The rule behind the calls is not given here.
# Assays:
# [1] = Inhibition of Staphylococcus aureus PlsY expressed in Escherichia coli FB23281 using [U-14C]glycerol-PO4 as substrate after 20 mins by scintillation counting
# Procedure, shortened: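 Membranes from E. coli FB23281 (ΔplsY) expressing S. aureus PlsY (SA1187), 4 µg per reaction. pH 7.4 buffer of 100 mM Tris–HCl, 150 mM NaCl, 1 mg/mL BSA and 5 mM Na3VO4, with 100 µM [U-14C]glycerol-PO4. Started with 16:0-PO4 (final 100 µM), 20 min at 37°C. Spotted on filter discs, washed in graded ice-cold TCA, scintillation counted.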
# Staphylococcus aureus = experiment: Antibacterial activity against Staphylococcus aureus ATCC 29213 after overnight incubation by microbroth dilution assay; format: functional
# Procedure, shortened: (§1)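 CLSI M7A7 microbroth dilution in Mueller-Hinton broth; S. pneumoniae broth given 5% lysed horse blood. DMSO stocks of 10 mg/mL; twofold dilutions to final 200–0.0125 µg/mL. Mid-log inoculum (OD600 0.5) diluted to final OD600 0.0005 (~10^5 CFU/mL). Overnight at 37°C; MIC is the lowest concentration inhibiting 90% of visible growth.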
# Streptococcus pneumoniae = experiment: Antibacterial activity against Streptococcus pneumoniae R6 after overnight incubation by microbroth dilution assay; format: functional; procedure, shortened: as §1
# Enterococcus faecalis = experiment: Antibacterial activity against Enterococcus faecalis ATCC 33186 after overnight incubation by microbroth dilution assay; format: functional
# Procedure, shortened: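 CLSI microbroth dilution in Mueller-Hinton broth; compounds dissolved in DMSO, twofold serial dilutions giving final 200–0.0125 µg/mL. Inoculum from single colony grown at 37°C to mid-log (OD600 0.5), diluted to final OD600 0.0005 (~10^5 CFU/mL). Incubated overnight at 37°C; MIC = lowest concentration inhibiting 90% of visible growth.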
# Bacillus subtilis = experiment: Antibacterial activity against Bacillus subtilis ATCC 23857 after overnight incubation by microbroth dilution assay; format: functional; procedure, shortened: as §1
# Bacillus anthracis [2] = experiment: Antibacterial activity against Bacillus anthracis after overnight incubation by microbroth dilution assay; format: functional
# Bacillus anthracis [3] = experiment: Inhibition of protein synthesis in Bacillus anthracis sterne assessed as Inhibition of [3H]amino acid incorporation into protein incubated for 15 mins prior to [3H]amino acid addition measured after 30 mins by scintillation counting; format: functional, organism-based
# Bacillus anthracis [4] = experiment: Inhibition of DNA synthesis in Bacillus anthracis sterne assessed as Inhibition of [3H]thymidine incorporation into DNA incubated for 15 mins prior to [3H]thymidine addition measured after 30 mins by scintillation counting; format: functional, organism-based
# Bacillus anthracis [5] = experiment: Inhibition of RNA synthesis in Bacillus anthracis sterne assessed as Inhibition of [3H]uracil incorporation into RNA incubated for 15 mins prior to [3H]uracil addition measured after 30 mins by scintillation counting; format: functional, organism-based
SMILES,IC50 [1] [µM],MIC90 (Staphylococcus aureus) [µg/mL],MIC90 (Streptococcus pneumoniae) [µg/mL],MIC90 (Enterococcus faecalis) [µg/mL],MIC90 (Bacillus subtilis) [µg/mL],MIC90 (Bacillus anthracis [2]) [µg/mL],inhibition (Bacillus anthracis [3]),inhibition (Bacillus anthracis [4]),inhibition (Bacillus anthracis [5])
CCCCCCCCCCCCCCCC(=O)NS(=O)(=O)OC1CCOC1 (stereo not drawn),45,25,> 200,> 200,> 200,1.56,Active,Active,Active
C=CCCCCCCCCC(=O)NS(=O)(=O)Oc1ccc(OC)cc1,27,12.5,200,1.6,6.25,12.5,Active,Active,Active
CCCCCCCCCCCCCCCC(=O)NS(=O)(=O)Oc1ccc(C(=O)OCC)cc1,10,6.25,1.56,> 200,> 200,3.13,Active,Active,Active
O=C(CCCCCCc1ccccc1)NS(=O)(=O)Oc1ccccc1,76,50,50,100,> 200,12.5,Active,Active,Active
CCCCCCCCCCCCCCCC(=O)NS(=O)(=O)OC [METHYL PALMITOYLSULFAMATE],80,> 200,> 200,> 200,> 200,> 100,Active,Active,Active
CCCCCCCCCCCCCCCC(=O)NS(=O)(=O)Oc1ccc(OC)cc1,8,12.5,12.5,3.12,3.12,3.13,Active,Active,Active
CCCCCCCCCCCCCCCC(=O)NS(=O)(=O)Oc1ccc2c(OS(N)(=O)=O)coc2c1,41,25,3.13,100,100,3.13,Active,Active,Active
CCCCCCCCCCCCCCCC(=O)NS(=O)(=O)Oc1ccc(-c2ccc([N+](=O)[O-])cc2)cc1,11,100,0.78,> 200,> 200,1.56,Active,Active,Active
CCCCCCCCCCCCCCCC(=O)NS(=O)(=O)Oc1ccc(C)cc1,12,> 200,> 200,200,200,6.25,Active,Active,Active
CCCCCCCCCCCCCCCC(=O)NS(=O)(=O)Oc1ccc(Cl)cc1,6,> 200,100,> 200,> 200,6.25,Active,Active,Active
CCCCCCCCCCCCCCCC(=O)NS(=O)(=O)Oc1cccc(Cl)c1,14,> 200,> 200,100,100,3.13,Active,Active,Active
CCCCCCCCCCCCCCCC(=O)NS(=O)(=O)Oc1ccc2ncccc2c1,9,> 200,1.56,200,200,3.13,Active,Active,Active
CCCCCCCCCCCCCCCC(=O)NS(=O)(=O)Oc1ccc(CCN)cc1,> 100,> 200,> 200,> 200,> 200,> 100,Active,Active,Active
CCCCCCCCCCCCCC(=O)NS(=O)(=O)Oc1ccc(OC)cc1,6,> 200,> 200,6.25,> 200,0.78,Active,Active,Active
CCCCCCCCCCCCCCCC(=O)NS(=O)(=O)OC1CCNCC1,> 100,> 200,> 200,> 200,> 200,> 100,Active,Active,Active
CCCCCCCCCCCCCCCC(=O)NS(=O)(=O)Oc1ccc(CC(=O)OC)cc1,11,25,0.78,> 200,> 200,3.13,Active,Active,Active
CCCCCCCCCCCCCCCC(=O)NS(=O)(=O)OC1CCOCC1,30,> 200,> 200,> 200,> 200,3.13,Active,Active,Active
CCCCCCCCCCCCCCCC(=O)NS(=O)(=O)OC1CCN(C(=O)OC(C)(C)C)CC1,15,> 200,> 200,> 200,> 200,3.13,Active,Active,Active
CCCCCCCCCCCCCCCC(=O)NS(=O)(=O)Oc1ccc(CCNC(=O)OC(C)(C)C)cc1,22,> 200,3.13,> 200,> 200,1.56,Active,Active,Active
CCCCCCCCCCCCCCCC(=O)NS(=O)(=O)OC1CCCCC1 [CYCLOHEXYL PALMITOYLSULFAMATE],5,> 200,100,> 200,> 200,6.25,Active,Active,Active
CCCCCCCCCCCCCCCC(=O)NS(=O)(=O)Oc1ccc(Cl)c(Cl)c1,9,> 200,> 200,100,100,12.5,Active,Active,Active
CCCCCCCCCCCCCCCC(=O)NS(=O)(=O)OC1CCCC1 [CYCLOPENTYL PALMITOYLSULFAMATE],> 100,> 200,> 200,> 200,> 200,> 100,Active,Active,Active
CCCCCCCCCCCCCCCC(=O)NS(=O)(=O)Oc1ccc2c(c1)OCO2,12,100,3.13,> 200,> 200,> 100,Active,Active,Active
O=C(CCCCCCCCCCc1ccccc1)NS(=O)(=O)Oc1ccccc1,8,6.25,200,12.5,100,3.13,Active,Active,Active
O=C(/C=C/c1ccc(-c2ccccc2)cc1)NS(=O)(=O)Oc1ccccc1,> 100,25,100,50,> 200,100,Active,Active,Active
O=C(CCCCCc1ccccc1)NS(=O)(=O)Oc1ccccc1,100,100,50,50,> 200,100,Active,Active,Active
CCCCCCCCCCCCCCCC(=O)NS(=O)(=O)Oc1ccccc1 [PHENYL PALMITOYLSULFAMATE],8,> 200,> 200,50,50,3.13,Active,Active,Active
